Here are results for two molecules from ChEMBL document CHEMBL5674869, “The Histone Methyltransferase Inhibitor A-366 Uncovers a Role for G9a/GLP in the Epigenetics of Leukemia” (PLoS One, 2015).

The subject of one data set is MCF7. As to the kind of experiment: Antiproliferative activity against human MCF7 cells assessed as inhibition of colony formation at 10 uM after 14 days by crystal violet staining based clonogenic assay. The class given is functional, cell-based. The following applies: time 14.0 day. The essentials: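 Clonogenic assay: 500 live cells per well were seeded into six-well plates in drug-free medium. Compound diluted in culture medium was added 24 h later. Cells were cultured at 37°C, then fixed and stained with 0.2% crystal violet. Colonies were counted on an automated colony counter.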

The test system of another data set is HT-1080. As to the kind of experiment: Antiproliferative activity against human HT-1080 cells after 2 days by Cell-Titer-Glo assay. It is filed as functional, cell-based. Particulars: HT-1080, 48 h. An outline of the steps:
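ATCC tumor lines were grown in their recommended media with 10% FBS and STR-authenticated. Cells were exposed to compound for the stated number of days. Viable cells were read by CellTiter-Glo endpoint. Inhibition was the ratio of treated to untreated wells, with cell-free wells set as 100% inhibition. The EC50 was taken from the dose response.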

A further data set relates to MV4-11. The experiment in a line: Antitumor activity against human MV4-11 cells xenografted in SCID/beige mouse assessed as tumor growth inhibition at 30 mg/kg/day via osmotic-mini pump for 14 days. It is filed as functional. Particulars: MV4-11, 336 h, time 14 day. The essentials:
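MV4;11 cells mixed with 50% Matrigel, 5 x 10^6 cells injected subcutaneously in flank of 6–8 week old female SCID-beige mice. At ~200 mm3, mice allocated by tumor volume (n = 10/group). Dosed by osmotic mini-pump in 98% PEG-400/2% Tween-80 for 14 days. Calipers read 2 times weekly, V = (L x W2)/2. %TGI computed from control versus treated mean tumor volumes.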
Background: A xenograft is tissue or cells of one species grown in another, often human tumour cells in immunodeficient mice.

Data set [1] has as its target T1, Histone-lysine N-methyltransferase EHMT2 (Homo sapiens) (UniProt Q96KQ7).
T1 sequence (whole entry): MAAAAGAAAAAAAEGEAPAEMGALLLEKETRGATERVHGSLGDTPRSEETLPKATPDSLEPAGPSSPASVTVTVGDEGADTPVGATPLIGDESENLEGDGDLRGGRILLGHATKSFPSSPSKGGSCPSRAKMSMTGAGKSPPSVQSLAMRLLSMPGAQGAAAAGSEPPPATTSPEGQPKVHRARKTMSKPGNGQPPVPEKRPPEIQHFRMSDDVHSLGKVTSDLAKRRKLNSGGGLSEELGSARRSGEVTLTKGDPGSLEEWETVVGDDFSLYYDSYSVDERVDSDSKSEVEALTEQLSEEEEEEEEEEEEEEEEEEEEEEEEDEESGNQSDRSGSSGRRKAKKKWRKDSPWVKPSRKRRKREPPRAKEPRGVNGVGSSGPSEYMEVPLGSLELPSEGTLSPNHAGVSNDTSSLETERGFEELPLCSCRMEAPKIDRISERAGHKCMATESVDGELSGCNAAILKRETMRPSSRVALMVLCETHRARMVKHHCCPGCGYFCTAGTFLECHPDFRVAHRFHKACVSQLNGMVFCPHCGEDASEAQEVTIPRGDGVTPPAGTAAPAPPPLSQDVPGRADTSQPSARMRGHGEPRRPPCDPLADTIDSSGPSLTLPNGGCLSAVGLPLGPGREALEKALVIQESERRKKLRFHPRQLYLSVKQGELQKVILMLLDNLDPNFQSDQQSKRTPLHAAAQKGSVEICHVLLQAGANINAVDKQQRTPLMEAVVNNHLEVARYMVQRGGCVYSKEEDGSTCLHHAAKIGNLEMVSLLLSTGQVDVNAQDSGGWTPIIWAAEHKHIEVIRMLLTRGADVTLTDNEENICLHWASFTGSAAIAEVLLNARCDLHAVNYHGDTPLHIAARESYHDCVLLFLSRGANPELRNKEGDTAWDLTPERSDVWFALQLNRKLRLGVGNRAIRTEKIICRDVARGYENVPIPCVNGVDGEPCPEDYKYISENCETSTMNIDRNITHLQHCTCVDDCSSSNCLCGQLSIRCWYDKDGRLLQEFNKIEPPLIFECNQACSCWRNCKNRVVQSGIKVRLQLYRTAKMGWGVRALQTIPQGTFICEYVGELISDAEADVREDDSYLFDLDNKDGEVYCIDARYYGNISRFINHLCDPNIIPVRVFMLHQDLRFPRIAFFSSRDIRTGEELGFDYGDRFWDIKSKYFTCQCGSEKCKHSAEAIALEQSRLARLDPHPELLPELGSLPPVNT
The experiment in a line: Inhibition of G9a in human PC-3 cells assessed as effect on H3k27me3 levels at 0.3 to 3 uM after 72 hrs by Western blot analysis. It is filed as cell-based. The following applies: dose 0.3-3 µM. The essentials: (§1)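 PC-3 prostate cells incubated with DMSO, 0.3 or 3 μM compound for 72 h. Lysates probed by western blot with antibodies to H3K9me2, H3K4me2, H3K4me3, H3K9me3, H4K20me1, H4K20me3, H3K36me2 and H3K27me3.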
For orientation: Immunoblotting shows a protein as a band on a membrane.

The target of data set [2] is T1, Histone-lysine N-methyltransferase EHMT2 (Homo sapiens). As to the kind of experiment: Inhibition of G9a in human HL-60 cells assessed as increase in cell differentiation marker CD11b for 14 days by flow cytometry. The following applies: time 14.0 day.
Data set [3] has the same target. The experiment in a line: Inhibition of G9a in human PC-3 cells assessed as effect on H3k36me2 levels at 0.3 to 3 uM after 72 hrs by Western blot analysis. The class given is cell-based. The following applies: dose 0.3-3 µM. An outline of the steps:
as §1

The next data set concerns HL-60. As to the kind of experiment: Antiproliferative activity against human HL-60 cells after 14 days by Cell-titer Glo assay. The class given is functional, cell-based. Particulars: time 14.0 day. An outline of the steps: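 Leukemia cells (MV4;11 or HL-60) in medium with 10% FBS were treated with a dose range of compound for 14 days. Proliferation was read by CellTiter-Glo endpoint, with inhibition set against untreated controls and cell-free wells as 100% inhibition. Viability was also measured in parallel by trypan blue exclusion.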

Data set [4] in a line: Drug level in SCID/beige mouse liver xenografted with human MV4-11 cells at 30 mg/kg/day via osmotic-mini pump. It is filed as ADME, organism-based. Particulars: in vivo. The essentials: (§2)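 Tumor-bearing SCID-beige female mice (6–8 wk) with subcutaneous flank MV4;11 xenografts (5 x 10^6 cells in 50% Matrigel, grown to ~200 mm3). Compound given by osmotic mini-pump at 30 mg/kg/day in 98% PEG-400/2% Tween-80. Separate PK/PD arm sacrificed after 2, 7 and 14 days of treatment; plasma and tissues collected and analyzed for drug levels.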

In another data set the test system is Mus musculus. The experiment in a line: Decrease in H3K9me2 level in SCID/beige mouse tumor xenografted with human MV4-11 cells at 30 mg/kg/day via osmotic-mini pump for 7 days by alphaLisa assay. The class given is functional, organism-based. The following applies: Neoplasm, time 7.0 day. An outline of the steps:
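Female SCID-beige mice, 6–8 weeks old, received 5 x 10^6 MV4;11 cells in 50% Matrigel subcutaneously in the flank. At about 200 mm3, compound was given at 30 mg/kg/day by osmotic mini-pump in 98% PEG-400/2% Tween-80. In the PK/PD arm, tumors were harvested at the stated day and H3K9me2 was measured by AlphaLISA relative to vehicle.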

Data set [5] in a line: Drug level in SCID/beige mouse plasma xenografted with human MV4-11 cells at 30 mg/kg/day via osmotic-mini pump. The class given is ADME, organism-based. The following applies: in vivo. An outline of the steps: as §2
For data set [6], the target named is T1, Histone-lysine N-methyltransferase EHMT2 (Homo sapiens). As to the kind of experiment: Inhibition of G9a in human PC-3 cells assessed as effect on H4k20me3 levels at 0.3 to 3 uM after 72 hrs by Western blot analysis. It is filed as cell-based. Particulars: dose 0.3-3 µM. The essentials:
as §1

For orientation: EC50 means the concentration that produces a half-maximal response. What is called inhibition in vivo is the drop in the measured response relative to a control, in per cent.

Activity calls are given as the source filed them. The calls are words filed in the database; no cut-off is given here.

`COc1cc2c(NC3CCN(C(C)C)CC3)nc(C3CCCCC3)nc2cc1OCCCN1CCCC1`: in the data set with MCF7, the result was Active. The molecule also returned a 50% effective concentration (EC50) in the data set on HT-1080 of 1400 nM.

Turning to `COc1cc2c(cc1OCCCN1CCCC1)N=C(N)C21CCC1`, the inhibition in vivo at 30 mg/kg/day in the data set with MV4-11 was found to be 45%. Moreover, the inhibition result in data set [1], in [3] and in data set [6] was “inactive” each time. The inhibition entry (in data set [2]; with Mus musculus) was “Active” throughout. In addition, the result with HL-60 was Active. Moreover, the Drug uptake result in data set [4] and in [5] was “Active” in each case.
